Screening results (PubChem BioAssay)
JNK3 inh: inhibitors of human JNK3 kinase; inhibition, % at 8 µM; P53779; purified JNK3 kinase activity, HTS; AID 746; 60,000 tested, 0.61% active; in the data active = inhibition above about 17%;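 also: 0% = DMSO and 100% = reference inhibitor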
Hsp90 inh: displaces geldanamycin probe from tumor Hsp90; P07900; NCI-N417 lysate Hsp90, Cy3B-geldanamycin FP displacement; inhibition, % at 30 µM; 64,000 tested, 0.35% active;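 active = inhibition above 50%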;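 also: 0% = tracer plus lysate wells and 100% = tracer alone without lysate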
AP complement: orthogonal test for alternative complement pathway inhibitors; Human serum alternative complement pathway, LPS-coated ELISA, C3 deposition; tested in compound mixtures; inhibition, % at 5 µM; 62,000 tested, 0.08% active; AID 1235;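 active = inhibition above 30% in each of the two pooled mixtures holding the compound, so the lower value exceeds 30%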;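 also: 0% = serum in Mg-EGTA without compound and 100% = EDTA serum blank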
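Test system: human serum alternative complement pathway, C3 deposition on LPS-coated wells; also added: Plate-bound LPS; doses: 5 µM per compound in ten-compound mixtures; schedule: 1 h at 37 °C; detection: Anti-C3 ELISA, OD 450 nm; evaluation: percent inhibition of C3 deposition onto LPS; repeats: two pool placements per compound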
Jurkat viability: cytotoxic compounds reducing Jurkat cell viability; Jurkat E6.1 viability, ATP luminescence, 48 h; inhibition, % at 4 µM; 56,000 tested, 1.2% active; AID 463;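 active = inhibition above the mean inhibition of all tested compounds plus 3 SD, cut at about 28% in these data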
HER2 expr 66K: lowers expression of human Her2 kinase; P04626; 65,000 tested, 0.69% active; SKBR-3 HER2 protein level, AlphaScreen, 18-24 h; active compounds read low; HER2 level % of control, % at 10 µM;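 active = HER2 level under 5% of the carrier-only control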;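 also: 100% = DMSO carrier and 0% = 500 nM PU-H71 HSP90 inhibitor; lower value means stronger loss of Her2 protein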
Target sequence (P04626 whole entry, looked up): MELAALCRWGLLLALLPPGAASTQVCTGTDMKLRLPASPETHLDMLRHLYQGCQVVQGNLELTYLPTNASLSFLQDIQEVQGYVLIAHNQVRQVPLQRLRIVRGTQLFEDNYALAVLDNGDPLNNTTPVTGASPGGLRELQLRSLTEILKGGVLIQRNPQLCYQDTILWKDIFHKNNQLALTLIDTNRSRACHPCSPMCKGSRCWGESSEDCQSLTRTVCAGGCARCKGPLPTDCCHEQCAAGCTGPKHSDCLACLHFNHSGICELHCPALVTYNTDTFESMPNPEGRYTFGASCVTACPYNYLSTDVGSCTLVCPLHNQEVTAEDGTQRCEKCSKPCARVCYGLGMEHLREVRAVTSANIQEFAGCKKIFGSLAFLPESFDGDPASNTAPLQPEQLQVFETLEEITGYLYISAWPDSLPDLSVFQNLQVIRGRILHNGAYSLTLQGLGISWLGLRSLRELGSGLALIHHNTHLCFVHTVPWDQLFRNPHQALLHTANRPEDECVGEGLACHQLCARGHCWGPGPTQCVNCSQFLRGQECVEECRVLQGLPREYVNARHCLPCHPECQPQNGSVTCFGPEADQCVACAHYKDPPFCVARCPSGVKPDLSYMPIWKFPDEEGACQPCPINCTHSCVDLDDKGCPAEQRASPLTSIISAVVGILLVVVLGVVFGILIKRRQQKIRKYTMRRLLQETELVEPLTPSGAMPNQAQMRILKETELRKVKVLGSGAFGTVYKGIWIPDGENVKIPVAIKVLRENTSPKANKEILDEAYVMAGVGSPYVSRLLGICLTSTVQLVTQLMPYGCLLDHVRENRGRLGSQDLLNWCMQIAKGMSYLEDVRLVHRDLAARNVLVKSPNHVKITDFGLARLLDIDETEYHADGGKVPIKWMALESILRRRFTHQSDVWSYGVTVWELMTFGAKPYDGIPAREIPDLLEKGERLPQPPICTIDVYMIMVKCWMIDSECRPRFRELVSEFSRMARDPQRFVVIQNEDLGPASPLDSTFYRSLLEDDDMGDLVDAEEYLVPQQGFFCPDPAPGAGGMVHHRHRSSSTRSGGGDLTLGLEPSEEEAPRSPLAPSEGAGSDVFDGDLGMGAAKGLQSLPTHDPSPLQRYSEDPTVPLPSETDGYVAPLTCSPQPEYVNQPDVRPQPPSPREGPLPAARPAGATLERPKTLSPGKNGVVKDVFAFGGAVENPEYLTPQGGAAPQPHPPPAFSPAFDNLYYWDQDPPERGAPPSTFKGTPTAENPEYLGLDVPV
HEK293 NFkB inh: lowers PMA/ionomycin-induced NF-kB signal in HEK293 cells | 62,000 tested, 0.21% active | AID 465 | HEK-293 NF-kB luciferase reporter, luminescence | inhibition, % at 3 µM;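 active = inhibition above the mean of all tested compounds plus 3 SD, cut at about 40% in these data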;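 also: 0% = stimulated DMSO wells and 100% = 10 µM reference inhibitor 5653914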
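System – HEK-293 cells with stable firefly luciferase reporter driven by four HIV NF-kB elements · Doses – one dose, 3 µM · Schedule – 1 h compound pre-incubation, 16 h PMA/ionomycin at 37 °C · Technique – luminescence from luciferase substrate reagent · Measure – percent inhibition normalized per plate to DMSO and reference-inhibitor controls · Replicates – tested once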
Active calls of the source: *. Rows were chosen to be rich in hits. Some 2.5% of all compounds tested hit in one or more screens of this group.

CCCCNC(=O)OCCNC(=O)NC was read as JNK3 inh -2, Hsp90 inh 2, AP complement 12, Jurkat viability -5, HER2 expr 66K -55* and HEK293 NFkB inh 6.
Screening Cc1nn(-c2ccccc2)c2c1C(O)n1c(nc3ccccc31)S2 (stereo unspecified) returned JNK3 inh 19*, Hsp90 inh 3, AP complement 10, Jurkat viability 4, HER2 expr 66K 62 and HEK293 NFkB inh 9.
O=C(Nc1ccccc1)c1ccc(S(=O)(=O)N2CCCCC2)cc1 was read as JNK3 inh 0, Hsp90 inh -2, AP complement 12, Jurkat viability 6, HER2 expr 66K 136 and HEK293 NFkB inh 1.
For CN(C)c1ccc(C(=O)c2ccc(N(C)C)c(N)c2)cc1N the results were JNK3 inh -2, Hsp90 inh 0, AP complement 18, Jurkat viability 60*, HER2 expr 66K 92 and HEK293 NFkB inh 11.
`COC(=O)c1cc2c(=O)n3ccccc3nc2n(Cc2cccnc2)c1=N` gave JNK3 inh 1, Hsp90 inh -2, AP complement -6, Jurkat viability 1, HER2 expr 66K 113 and HEK293 NFkB inh 4.
`O=C(c1cccc(F)c1)N1CCCC(C(=O)N2CCCC2)C1` (stereo unspecified) gave JNK3 inh 35*, Hsp90 inh -2, AP complement 6, Jurkat viability -3, HER2 expr 66K 94 and HEK293 NFkB inh 22.
`Cc1cc(C(=O)OCC(=O)N2CCN(c3ccccc3)CC2)c2ccccc2n1` gave JNK3 inh 6, Hsp90 inh -3, AP complement 26, Jurkat viability -3, HER2 expr 66K 88 and HEK293 NFkB inh 2.
Screening COC(=O)c1ccc(OCC(O)CN(CC(C)C)CC(C)C)cc1 (stereo unspecified) returned JNK3 inh -1, Hsp90 inh -1, AP complement 4, Jurkat viability 4, HER2 expr 66K 84 and HEK293 NFkB inh 4.
For O=C1CCC(=O)N1c1ccc(CSc2nc3ccccc3[nH]2)cc1 the results were JNK3 inh -2, Hsp90 inh 0, AP complement 9, Jurkat viability -1, HER2 expr 66K 129 and HEK293 NFkB inh -6.
COCc1cc(C)nc(SCC(=O)Nc2cc3c(cc2C#N)OCO3)c1C#N was read as JNK3 inh 22*, Hsp90 inh -7, AP complement 8, Jurkat viability 2, HER2 expr 66K 110 and HEK293 NFkB inh 18.
CC(C)COC(=O)N1CC(O)CC1C(=O)O (stereo unspecified) was read as JNK3 inh -6, Hsp90 inh -4, AP complement 2, Jurkat viability 6, HER2 expr 66K -14* and HEK293 NFkB inh 16.
For COc1cc2c(O)c3c(c(-c4ccc5c(c4)OCO5)c2cc1OC)C(=O)OC3 the results were JNK3 inh -7, Hsp90 inh 11, AP complement 22, Jurkat viability 60*, HER2 expr 66K 85 and HEK293 NFkB inh 34.
CCOc1ccc(C(=O)c2ccc(OCC)c(N)c2)cc1N was read as JNK3 inh -7, Hsp90 inh -1, AP complement -11, Jurkat viability 12, HER2 expr 66K 41 and HEK293 NFkB inh 6.
For COc1ccc(OC)c(C2=Nn3c(nnc3-c3cc(OC)c(OC)c(OC)c3)SC2)c1 the results were JNK3 inh -1, Hsp90 inh -3, AP complement 11, Jurkat viability 4, HER2 expr 66K 114 and HEK293 NFkB inh 33.
For Cc1ccc2nc(N3CCN(C(=O)c4cccs4)CC3)c(C#N)cc2c1 the results were JNK3 inh -2, Hsp90 inh -5, AP complement 9, Jurkat viability 5, HER2 expr 66K 113 and HEK293 NFkB inh -2.
COc1ccc2cc(C(=O)NCc3ccco3)c(=Nc3ccc(C(=O)O)cc3)oc2c1 was read as JNK3 inh -7, Hsp90 inh -2, AP complement -3, Jurkat viability 4, HER2 expr 66K 77 and HEK293 NFkB inh 48*.
O=C(c1cccc(F)c1)N1CCN(c2cccc(Cl)c2)CC1 was read as JNK3 inh -6, Hsp90 inh -3, AP complement 12, Jurkat viability 80*, HER2 expr 66K 53 and HEK293 NFkB inh 2.
COc1ccc2nc(-c3ccccc3)[nH]c2c1 was read as JNK3 inh -2, Hsp90 inh 0, AP complement -32, Jurkat viability 16, HER2 expr 66K 86 and HEK293 NFkB inh -43.
`Cc1oc2c(O)c(O)ccc2c(=O)c1-c1ccccc1` gave JNK3 inh -11, Hsp90 inh 70*, AP complement 20, Jurkat viability 9, HER2 expr 66K 86 and HEK293 NFkB inh 3.
Cc1nc2ccc(S(=O)(=O)Nc3ccccc3C)cc2s1 was read as JNK3 inh 7, Hsp90 inh -8, AP complement 14, Jurkat viability 30*, HER2 expr 66K 103 and HEK293 NFkB inh 12.
For Clc1ccccc1OCCCCn1ccnc1 the results were JNK3 inh -2, Hsp90 inh -1, AP complement -2, Jurkat viability -2, HER2 expr 66K 104 and HEK293 NFkB inh -8.
For CCOc1ccc(-c2nnn(CC(=O)Nc3cc(OC)ccc3OC)n2)cc1OCC the results were JNK3 inh 5, Hsp90 inh 0, AP complement 4, Jurkat viability -9, HER2 expr 66K 90 and HEK293 NFkB inh 15.
CCOC(=O)c1oc2ccccc2c1CSc1nnnn1-c1ccc(C)cc1 was read as JNK3 inh -4, Hsp90 inh -1, AP complement -14, Jurkat viability 1, HER2 expr 66K 76 and HEK293 NFkB inh 17.
Screening CN(C(=O)Cn1c(=O)n(CCCCC(=O)NC2CCCC2)c(=O)c2ccccc21)C1CCCCC1 returned JNK3 inh 0, Hsp90 inh -5, AP complement 17, Jurkat viability -4, HER2 expr 66K 84 and HEK293 NFkB inh 16.
Screening COc1cccc(OC)c1-c1nn2c(-c3cc(-c4ccccc4)n[nH]3)nnc2s1 returned JNK3 inh 2, Hsp90 inh 1, AP complement 13, Jurkat viability 66*, HER2 expr 66K 120 and HEK293 NFkB inh 12.
COCCCN1C(=O)C(=O)/C(=C(/O)c2ccc(OCC(C)C)cc2)C1c1cccnc1 (stereo unspecified) was read as JNK3 inh -5, Hsp90 inh -1, AP complement 19, Jurkat viability -6, HER2 expr 66K -21* and HEK293 NFkB inh -3.
`O=C(CCN1C(=O)c2cccnc2C1=O)NC1CCCCCC1` gave JNK3 inh 4, Hsp90 inh 3, AP complement 8, Jurkat viability -1, HER2 expr 66K -17* and HEK293 NFkB inh 24.
Screening COc1ccc(C(O)c2nc3ccccc3n2C)cc1OC (stereo unspecified) returned JNK3 inh 4, Hsp90 inh -3, AP complement 17, Jurkat viability 54*, HER2 expr 66K 155 and HEK293 NFkB inh 20.
For COC(=O)C1=C(NC(=O)c2ccc(C)c(C)c2)CCS1 the results were JNK3 inh 5, Hsp90 inh 2, AP complement 12, Jurkat viability -3, HER2 expr 66K 74 and HEK293 NFkB inh 20.
`O=C1C(C=NCc2cccnc2)=C(O)c2ccccc21` gave JNK3 inh 28*, Hsp90 inh -3, AP complement 4, Jurkat viability 6, HER2 expr 66K 61 and HEK293 NFkB inh -44.
